Where a name gives a salt, the structure may show the parent alone.
Experiments:
[1] = Antiinflammatory activity assessed as inhibition of heat-induced albumin denaturation preincubated for 20 mins followed by heating at 51 degC and measured after 3 mins by UV-vis spectrophotometric method
Homo sapiens = species: Homo sapiens; assay: Selectivity index, ratio of IC50 for sheep COX1 to IC50 for recombinant human COX2 expressed in baculovirus infected Sf21 cells
Procedure, shortened: (§1)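 Enzymes activated for 5 min on ice with cofactor solution of 0.9 mM glutathione, hematin and 0.24 mM TMPD in 0.1 M Tris-HCl pH 8.0; COX-2 at 300 units/ml. Reaction started with 30 mM arachidonic acid stock, run 5 min, absorbance read at 570 nm. IC50 taken from inhibition-vs-concentration plots as means of three determinations. SI = IC50(COX-1)/IC50(COX-2).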

[2] = Inhibition of trypsin (unknown origin) using casein as substrate preincubated for 5 mins followed by substrate addition and measured after 20 mins; set-up: species or system Homo sapiens
Procedure, shortened: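 Trypsin 0.06 mg/ml in 20 mM Tris-HCl pH 7.4 with compound at 31.25–1000 µg/ml, 5 min at 37 °C. 0.8% (w/v) casein added, 20 min further, stopped with 70% perchloric acid. After centrifugation, supernatant absorbance read at 217 nm against buffer blank. % inhibition against control; IC50 from plot; three runs.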

[3] = biological target: T1, Polyunsaturated fatty acid 5-lipoxygenase (Homo sapiens, UniProt P09917); assay: Inhibition of recombinant human 5LOX expressed in baculovirus infected Sf insect cells using linoleic acid as substrate preincubated for 5 mins followed by substrate addition
T1 sequence (P09917 whole entry): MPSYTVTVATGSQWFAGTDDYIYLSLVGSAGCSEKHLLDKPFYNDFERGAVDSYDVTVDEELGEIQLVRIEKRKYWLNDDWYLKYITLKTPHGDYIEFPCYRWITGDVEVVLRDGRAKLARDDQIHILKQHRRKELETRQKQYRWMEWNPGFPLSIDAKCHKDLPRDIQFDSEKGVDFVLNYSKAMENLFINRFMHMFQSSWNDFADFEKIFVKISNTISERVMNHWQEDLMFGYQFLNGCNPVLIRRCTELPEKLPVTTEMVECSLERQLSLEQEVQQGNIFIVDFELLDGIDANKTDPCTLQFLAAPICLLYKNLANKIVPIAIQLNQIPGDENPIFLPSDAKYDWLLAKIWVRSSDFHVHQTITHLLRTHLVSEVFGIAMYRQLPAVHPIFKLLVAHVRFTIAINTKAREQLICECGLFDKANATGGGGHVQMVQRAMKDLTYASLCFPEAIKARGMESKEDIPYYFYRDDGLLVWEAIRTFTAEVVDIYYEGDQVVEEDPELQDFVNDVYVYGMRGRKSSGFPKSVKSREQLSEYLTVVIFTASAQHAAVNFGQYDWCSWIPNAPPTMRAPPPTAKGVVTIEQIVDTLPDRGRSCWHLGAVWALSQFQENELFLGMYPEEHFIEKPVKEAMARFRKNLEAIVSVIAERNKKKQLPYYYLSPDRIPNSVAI

[4] = biological target: T2, Prostaglandin G/H synthase 1 (Ovis aries, UniProt P05979); assay: Inhibition of sheep COX1 using arachidonic acid as substrate preincubated for 5 mins followed by substrate addition and measured after 5 mins by UV-visible spectrophotometric method
T2 sequence (P05979 whole entry): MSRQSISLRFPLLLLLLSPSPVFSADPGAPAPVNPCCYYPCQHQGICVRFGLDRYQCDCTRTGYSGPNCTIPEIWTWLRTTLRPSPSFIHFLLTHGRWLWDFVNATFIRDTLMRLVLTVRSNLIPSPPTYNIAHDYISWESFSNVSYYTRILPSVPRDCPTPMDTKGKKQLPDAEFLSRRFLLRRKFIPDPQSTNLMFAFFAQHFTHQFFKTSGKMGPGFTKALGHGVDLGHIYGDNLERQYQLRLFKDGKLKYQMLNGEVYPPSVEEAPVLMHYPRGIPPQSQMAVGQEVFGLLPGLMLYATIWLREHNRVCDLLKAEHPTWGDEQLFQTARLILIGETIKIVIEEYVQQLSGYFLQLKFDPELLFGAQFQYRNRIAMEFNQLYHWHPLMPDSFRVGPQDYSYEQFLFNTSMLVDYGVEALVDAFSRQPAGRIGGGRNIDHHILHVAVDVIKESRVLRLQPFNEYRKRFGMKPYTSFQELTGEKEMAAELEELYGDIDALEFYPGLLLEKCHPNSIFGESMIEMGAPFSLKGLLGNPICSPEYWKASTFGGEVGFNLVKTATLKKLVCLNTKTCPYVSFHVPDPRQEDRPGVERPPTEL
Procedure, shortened: as §1

Mus musculus [5] = assay: Antiinflammatory activity in histamine-induced paw edema in Balb/c mouse assessed as inhibition of paw edema at 1 mg/kg, ip administered 1 hr prior to histamine challenge and measured after 1 hr relative to control; assay type: functional; conditions: time 2 hrs
Procedure, shortened: (§2)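 BALB/c mice of either sex (30–35 g), 8 per group, dosed i.p. with 10% DMSO, reference drug or compound (100 mg/kg). After 1 h, subplantar irritant: PGE2 0.01 µg/ml, bradykinin 20 µg/ml, histamine 0.1 ml of 1 mg/ml, or leukotriene 10 µg/ml.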

Mus musculus [6] = assay: Antiinflammatory activity in PGE2-induced paw edema in Balb/c mouse assessed as inhibition of paw edema at 50 mg/kg, ip administered 1 hr prior to PGE2 challenge and measured up to 5 hrs relative to control; assay type: functional; conditions: time 2-6 hrs
Procedure, shortened: as §2

Mus musculus [7] = assay: Antiinflammatory activity against carrageenan-induced paw edema in Swiss mouse assessed as inhibition of paw edema at 100 mg/kg administered 30 mins prior to carrageenan challenge and measured after 3 hrs by […]-method (reference value: 11.41 +/- 3.069%); assay type: functional; conditions: time 3.5 hrs
Mus musculus [8] = assay: Antiinflammatory activity against carrageenan-induced paw edema in Swiss mouse assessed as inhibition of paw edema at 100 mg/kg administered 30 mins prior to carrageenan challenge and measured after 2 hrs by […]-method (reference value: 7.39 +/- 2.475%); assay type: functional; conditions: time 2.5 hrs
Mus musculus [9] = assay: Antiinflammatory activity in leukotriene-induced paw edema in Balb/c mouse assessed as inhibition of paw edema at 25 mg/kg, ip administered 1 hr prior to leukotriene challenge and measured after 3 hrs relative to control; assay type: functional
Procedure, shortened: as §2

Mus musculus [10] = assay: Antiinflammatory activity against carrageenan-induced paw edema in Swiss mouse assessed as inhibition of paw edema at 100 mg/kg administered 30 mins prior to carrageenan challenge and measured after 4 hrs by […]-method (reference value: 14.46 +/- 1.568%); assay type: functional; conditions: time 4.5 hrs
Mus musculus [11] = assay: Antiinflammatory activity against carrageenan-induced paw edema in Swiss mouse assessed as inhibition of paw edema at 100 mg/kg administered 30 mins prior to carrageenan challenge and measured after 1 hr by […]-method (reference value: 7.66 +/- 3.753%); assay type: functional; conditions: 1.5 h, time 90 min
Mus musculus [12] = assay: Antiinflammatory activity against carrageenan-induced paw edema in Swiss mouse assessed as inhibition of paw edema at 100 mg/kg administered 30 mins prior to carrageenan challenge and measured after 5 hrs by […]-method (reference value: 7.31 +/- 3.204%); assay type: functional; conditions: time 5.5 hrs

SMILES | Ratio IC50 (Homo sapiens) | IC50 [2] | IC50 [3] | IC50 [4] | other results
COc1ccc(C(=O)CC2CC(=O)N(c3ccc(S(N)(=O)=O)cc3)C2=O)cc1 (centres undefined) | 18.7 | 14.9 µM | 4.74 µM | 39.2 µM | IC50 [1]: 24.9 µM
CN(C)CCC(c1ccc(Cl)cc1)c1ccccn1 (centres undefined) [CHLORPHENIRAMINE MALEATE] |  |  |  |  | inhibition in vivo at 1 mg/kg (Mus musculus [5]): 71.8%
O=C1CCCCC1C1CC(=O)N(c2ccc(Br)cc2)C1=O (centres undefined) | 1.64 | 99.9 µM | 130 µM | 186 µM | 
CC(=O)C(C)(C)C1CC(=O)N(c2ccccc2)C1=O (centres undefined) | 0.73 | 88.7 µM | 53.4 µM | 39.3 µM | 
CC(=O)CC1CC(=O)N(c2ccccc2)C1=O (centres undefined) | 0.52 | 151 µM | 62.4 µM | 33.3 µM | 
NS(=O)(=O)c1ccc(N2C(=O)CC(CC(=O)c3ccccc3)C2=O)cc1 (centres undefined) | 11.5 | 45.6 µM | 5.29 µM | 48.7 µM | 
O=C1CCCC1C1CC(=O)N(c2ccccc2)C1=O (centres undefined) | 0.58 | 85.5 µM | 98.5 µM | 30.3 µM | IC50 [1]: 97.2 µM
Cc1ccc(-c2cc(C(F)(F)F)nn2-c2ccc(S(N)(=O)=O)cc2)cc1 [CELECOXIB] |  |  |  |  | inhibition in vivo at 50 mg/kg (Mus musculus [6]): 65.9%
O=C(O)Cc1ccccc1Nc1c(Cl)cccc1Cl [DICLOFENAC] |  | 42.7 µM |  |  | 
CC(=O)Oc1ccccc1C(=O)O [ASPIRIN] |  |  |  |  | inhibition in vivo at 100 mg/kg (Mus musculus [7]): 53.3%; inhibition in vivo at 100 mg/kg (Mus musculus [8]): 54.6%; inhibition in vivo at 25 mg/kg (Mus musculus [9]): 77.4%; inhibition in vivo at 100 mg/kg (Mus musculus [10]): 56.9%; inhibition in vivo at 100 mg/kg (Mus musculus [11]): 47.5%; inhibition in vivo at 100 mg/kg (Mus musculus [12]): 57.6%
NS(=O)(=O)c1ccc(N2C(=O)CC(C3CCCCCC3=O)C2=O)cc1 (centres undefined) | 2.36 |  | 16.1 µM | 49.1 µM | 
NS(=O)(=O)c1ccc(N2C(=O)CC(C3CCCCC3=O)C2=O)cc1 (centres undefined) | 2.04 |  | 21.3 µM | 43.4 µM | 
O=C1CCOCC1C1CC(=O)N(c2ccccc2)C1=O (centres undefined) | 0.86 | 117 µM | 26.8 µM | 48.9 µM | 
O=C1CCCCCC1C1CC(=O)N(c2ccccc2)C1=O (centres undefined) | 1.66 | 63.1 µM | 18.4 µM | 65.6 µM | 
NS(=O)(=O)c1ccc(N2C(=O)CC(CC(=O)c3ccccn3)C2=O)cc1 (centres undefined) | 4.88 | 13.4 µM | 0.81 µM | 43.7 µM | 
O=C1CCCCC1C1CC(=O)N(c2ccccc2)C1=O (centres undefined) | 1.45 | 66.3 µM | 78.3 µM | 65.6 µM | 
NS(=O)(=O)c1ccc(N2C(=O)CC(CC(=O)c3ccc(Cl)cc3)C2=O)cc1 (centres undefined) | 10.9 | 21.5 µM | 12.6 µM | 68.8 µM | 
CC1CCC(=O)C(C2CC(=O)N(c3ccccc3)C2=O)C1 (centres undefined) | 0.93 | 77.1 µM | 69.2 µM | 53 µM | 
CC1CCC(=O)C(C2CC(=O)N(Cc3ccccc3)C2=O)C1 (centres undefined) | 2.35 | 63.5 µM | 56.2 µM | 51.5 µM | 

Reference: ChEMBL document CHEMBL4715833, “Design, synthesis, in-vitro, in-vivo and in-silico studies of pyrrolidine-2,5-dione derivatives as multitarget anti-inflammatory agents” (Eur J Med Chem, 2020)
